Experimental findings from ChEMBL document CHEMBL1145955, “Synthesis, anti-HIV activity, and molecular mechanism of drug resistance of L-2',3'-didehydro-2',3'-dideoxy-2'-fluoro-4'-thionucleosides” (J Med Chem, 2003) are described below.

A short description of test [1]: Evaluated in vitro for their potential toxic effects on uninfected PHA-stimulated human PBM cells. The test is classed as functional, cell-based. The gist of the method:
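Uninfected PHA-stimulated PBM cells from healthy seronegative donors (Ficoll-Hypaque) were plated at 5 × 10⁴ cells/well with 10-fold serial drug dilutions for 5 days at 37 °C, 5% CO₂. The MTT readout was taken at 570 nm after overnight dye and 5 h solubilization. IC50 came from median-effect curves.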

For another test, the system named is Vero. Put plainly: Evaluated in vitro for their potential toxic effects against Vero cells. The test is classed as functional, cell-based. The following applies: Chlorocebus sabaeus. The gist of the method: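 Log-phase Vero cells were seeded at 5 × 10³ cells/well in 10-fold serial drug dilutions and incubated 3 days at 37 °C, 5% CO₂. MTT dye was added overnight, then solubilized for 5 h and read at 570 nm. IC50 was taken from median-effect concentration-response curves.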

Test [2] can be described thus: (§1) In vitro anti-HIV activity was determined in PBM cells infected with HIV-1. As to conditions: Homo sapiens, PBMC.
In a further test the test system is CCRF-CEM. Put plainly: Evaluated in vitro for their potential toxic effects human CEM cells. The test is classed as functional, cell-based. The gist of the method: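 CEM T-lymphoblastoid cells in log phase, 2.5 × 10³ cells/well, were exposed to 10-fold serial drug dilutions for 4 days at 37 °C, 5% CO₂. Viability was read by MTT (overnight dye, 5 h solubilization, 570 nm). IC50 was determined by the median-effect method.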

The subject of test [3] is Human immunodeficiency virus 1. The test is described as §1. The test is classed as functional, organism-based. The following applies: Human immunodeficiency virus 1, PBMC. The gist of the method:
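PHA-stimulated (2-3 days) human PBM cells from healthy seronegative donors, infected in bulk for 1 h with HIV-1 LAI (100 TCID50/1 × 10⁷ cells in flasks or 200 TCID50/6 × 10⁵ cells/well). Infected cells went onto 10-fold serial compound dilutions in RPMI-1640 with 16% FBS, DEAE-dextran and IL-2, 5 days at 37 °C. Virion-pelleted supernatant RT activity was measured by poly(rA)·oligo(dT)/³H-TTP incorporation (37 °C, 2 h). EC50/EC90 came from median-effect curves.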

In test [4] the test system is Vero (Chlorocebus sabaeus). Nature of the test: Evaluated in vitro for their potential toxic effects against Vero cells.
Test [5] is described as follows: Fold increase was determined from the ratio of EC90 (HIV-1M184V) / EC90 (HIV-1xxBRU). The test is classed as functional. The gist of the method:
(§2)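 Molecular clones HIV-1 xxBru (wild type) and HIV-1 M184Vpitt infected PHA-stimulated human PBM cells in bulk for 1 h. Cells were cultured with 10-fold serial compound dilutions, 5 days, 37 °C, 5% CO2. Read-out was supernatant RT activity with ³H-TTP incorporation. EC50 and EC90 were taken from concentration-response curves by the median effect method. Fold increase = EC90(M184V)/EC90(xxBru).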

The subject of test [6] is Human immunodeficiency virus 1. Nature of the test: Antiviral activity was determined against WT (HIV-1xxBRU). The test is classed as functional. The gist of the method: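 Molecular infectious clone HIV-1 xxBru was used to infect PHA-stimulated human PBM cells in bulk for 1 h (100 TCID50/1 × 10⁷ cells or 200 TCID50/6 × 10⁵ cells/well). Cells were cultured 5 days at 37 °C with 10-fold serial compound dilutions. Readout was supernatant RT activity, with ³H-TTP incorporation on poly(rA)·oligo(dT). EC50 was derived by the median-effect method.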

Test [7] has as its system Human immunodeficiency virus 1. Nature of the test: Antiviral activity was determined against lamivudine-resistant mutant M184V strain. The test is classed as functional. The gist of the method: as §2

One may read the IC50 as the concentration that gives 50% inhibition. A higher IC50 goes with lower potency. For orientation: EC50 means the midpoint of the concentration-response curve. For `Cc1cn([C@H]2C[C@H](N=[N+]=[N-])[C@@H](CO)O2)c(=O)[nH]c1=O` [ZIDOVUDINE], the results for the half-inhibitory concentration (IC50) (in test [1]; with Vero; in the test on CCRF-CEM) were greater than 100 µM, 14.3 µM and 29 µM, respectively. Also, the midpoint of the response in test [2], the EC50, lay at 4 nM.
`Nc1ncnc2c1ncn2[C@H]1S[C@@H](CO)C=C1F` yielded an EC50 in test [3] of 1.7 µM. Besides, the half-inhibitory concentration (IC50) (in test [1]; with Vero; in the test on CCRF-CEM) was greater than 100 µM throughout.
On to `O=c1ccn([C@H]2S[C@@H](CO)C=C2F)c(=O)[nH]1`, for which the EC50 in test [3] was greater than 100 µM. Besides, the IC50 (in test [1]; in the test on Vero; in the test with CCRF-CEM) was greater than 100 µM each time.
In turn, `Nc1nc(O)c2ncn([C@H]3S[C@@H](CO)C=C3F)c2n1` registered an EC50 in test [3] of 43.5 µM. The IC50 in [1] was greater than 100 µM; in the test with Vero it was 66.4 µM; in the test on CCRF-CEM, 41.5 µM.
Taken in the same sequence, the figures for `Cc1cn([C@H]2S[C@@H](CO)C=C2F)c(=O)[nH]c1=O` were greater than 100 µM, greater than 100 µM, greater than 100 µM and greater than 100 µM.
In the case of `OC[C@H]1C=C(F)[C@@H](n2cnc3c(O)ncnc32)S1`, it took 15.5 µM to reach a half-maximal effect in test [3] (EC50). The IC50 (in test [1]; in the test with Vero; with CCRF-CEM) was greater than 100 µM throughout.
In test [3], `Nc1nc(=O)n([C@H]2S[C@@H](CO)C=C2F)cc1F` returned an EC50 of 0.15 µM. The IC50 (in test [1]; in the test with Vero; in the test with CCRF-CEM) was greater than 100 µM each time.
In general, EC90 refers to the concentration needed for an effect of 90%. In the case of `Nc1ccn([C@H]2S[C@@H](CO)C=C2F)c(=O)n1`, the IC50 (in [4]; in [1]; in the test with CCRF-CEM) was greater than 100 µM in each case. This compound also returned an EC50 in test [3] of 0.12 µM. Further, in test [5], the FI was greater than 100. Further, the EC90 was 1400 nM in [6] and greater than 100 µM in test [7].
